Source: ChEMBL document CHEMBL1147093, “Miltefosine affects lipid metabolism in Leishmania donovani promastigotes” (2007)
The source made the active and inactive calls. The calls are words filed in the database; no cut-off is given here.

Experiments:
[1] = system: Leishmania donovani; assay: Effect on total membrane fatty acid composition in Leishmania donovani LV9 promastigotes assessed by measuring 9-octadecenoate fatty acid at 10 uM; type: functional
In short: (§1)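 Log-phase LV9 wild-type promastigotes were exposed to HePC for 48 h before harvest, in 1 liter of medium 199 at 26°C. Washed whole-cell pellets served as total membranes. Fatty acids were analysed by gas chromatography as methyl esters and expressed as % of total fatty acids (mean ± SD, n = 3).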

[2] = system: Leishmania donovani; assay: Effect on total membrane fatty acid composition in Leishmania donovani LV9 promastigotes assessed by measuring octadecanoate fatty acid at 10 uM; type: functional; in short: as §1
[3] = system: Leishmania donovani; assay: Effect on total membrane fatty acid composition in Leishmania donovani LV9 promastigotes assessed by measuring unsaturated fatty acids at 10 uM; type: functional; in short: as §1
[4] = system: Leishmania donovani; assay: Effect on total membrane fatty acid composition in Leishmania donovani LV9 promastigotes assessed as decrease in C16 fatty acid content at 10 uM; type: functional; parameters: scale not given: the % may be the effect or the level left; in short: as §1
[5] = system: Leishmania donovani; assay: Effect on total membrane sterol composition in Leishmania donovani LV9 promastigotes assessed by measuring cholesterol content at 10 uM; type: functional
In short: (§2)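 LV9 promastigotes (wild type, 26°C, 1 liter shaken culture) were exposed to HePC for 48 h before harvest. Total membranes were extracted in dichloromethane-methanol 2:1 for 24 h at 4°C, then saponified with 30% KOH/methanol at 80°C for 2 h. Sterols were extracted into hexane, converted to TMS ethers with BSTFA (80°C, 1 h) and analysed by GC-MS with EI at 70 eV. Results are given as % total sterol, n = 3.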

[6] = system: Leishmania donovani; assay: Effect on total membrane sterol composition in Leishmania donovani LV9 promastigotes assessed by measuring 14-alpha-Methylcholesta-5,7,24-trien-3beta-ol content at 10 uM; type: functional; in short: as §2
[7] = system: Leishmania donovani; assay: Effect on total membrane sterol composition in Leishmania donovani LV9 promastigotes assessed by measuring ergosterol content at 10 uM; type: functional; in short: as §2
[8] = system: Leishmania donovani; assay: Effect on total membrane sterol composition in Leishmania donovani LV9 promastigotes assessed by measuring cholesta-5,7,24-trien-3beta-ol content at 10 uM; type: functional; in short: as §2
[9] = system: Leishmania donovani; assay: Effect on total membrane sterol composition in Leishmania donovani LV9 promastigotes assessed by measuring ergosta-5,7,22,24(24')-tetraen-3beta-ol content at 10 uM; type: functional; in short: as §2
[10] = system: Leishmania donovani; assay: Effect on total membrane sterol composition in Leishmania donovani LV9 promastigotes assessed by measuring ergosta-5,7,24(24')-trien-3beta-ol content at 10 uM; type: functional; in short: as §2
[11] = system: Leishmania donovani; assay: Effect on total membrane sterol composition in Leishmania donovani LV9 promastigotes assessed by measuring stigmasta-7,24(24')-dien-3beta-ol content at 10 uM; type: functional; in short: as §2
[12] = system: Leishmania donovani; assay: Effect on total membrane sterol composition in Leishmania donovani LV9 promastigotes assessed by measuring ergosta-7,22-dien-3beta-ol content at 10 uM; type: functional; in short: as §2
[13] = system: Leishmania donovani; assay: Effect on total membrane sterol composition in Leishmania donovani LV9 promastigotes assessed by measuring 14-alpha-Methylergosta-5,7,24(24')-trien-3beta-ol content at 10 uM; type: functional; in short: as §2
[14] = system: Leishmania donovani; assay: Effect on total membrane sterol composition in Leishmania donovani LV9 promastigotes assessed by measuring 4,4alpha-Dimethylcholesta-8,24-dien-3beta-ol content at 10 uM; type: functional; in short: as §2
[15] = system: Leishmania donovani; assay: Effect on total membrane sterol composition in Leishmania donovani LV9 promastigotes assessed by measuring 4-alpha,14alpha-Dimethylcholesta-8,24-dien-3beta-ol content at 10 uM; type: functional; in short: as §2
[16] = system: Leishmania donovani; assay: Effect on total membrane sterol composition in Leishmania donovani LV9 promastigotes assessed by measuring 14-alpha-Methylergosta-8,24(24')-dien-3beta-ol content at 10 uM; type: functional; in short: as §2
[17] = system: Leishmania donovani; assay: Effect on total membrane sterol composition in Leishmania donovani LV9 promastigotes assessed by measuring 4,4alpha-Dimethylergosta-8,24(24')-dien-3beta-ol content at 10 uM; type: functional; in short: as §2
[18] = system: Leishmania donovani; assay: Effect on total membrane sterol composition in Leishmania donovani LV9 promastigotes assessed by measuring 4-alpha,-14alpha-Dimethylergosta-8,24(24')-dien-3beta-ol content at 10 uM; type: functional; in short: as §2
[19] = system: Leishmania donovani; assay: Effect on total membrane sterol composition in Leishmania donovani LV9 promastigotes assessed by measuring 24-Methylenedihydrolanosterol content at 10 uM; type: functional; parameters: scale not given: the % may be the effect or the level left; in short: as §2
[20] = system: Leishmania donovani; assay: Growth inhibition of wild type Leishmania donovani LV9 at 10 uM after 48 hrs; type: functional; details: LV9, 48 h
In short: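 Promastigotes were grown in medium 199 with 10% heat-inactivated FCS, HEPES, adenosine, hemin and gentamicin at 26°C in the dark. HePC was tested at 20, 10, 5, 2.5 and 1.25 μM. Cells were counted microscopically at 24, 48 and 72 h. n = 3.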

[21] = system: Leishmania donovani; assay: Effect on total membrane phospholipid composition in wild type Leishmania donovani LV9 assessed as decrease in phosphatidyl choline at 10 uM after 48 hrs; type: functional; parameters: scale not given: the % may be the effect or the level left
In short: (§3)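 Wild-type LV9 promastigotes were cultured in 1 liter of supplemented medium 199 at 26°C with shaking. HePC (aqueous) was added 48 h before harvest at late log phase. After TBS washes, the whole-cell pellet was taken as total membranes. Lipids were extracted with chloroform/methanol and phospholipids profiled by HPLC on a PVA-sil column with evaporative light-scattering detection. n = 3.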

[22] = system: Leishmania donovani; assay: Effect on plasma membrane phospholipid composition in wild type Leishmania donovani LV9 assessed as decrease in phosphatidyl choline at 10 uM after 48 hrs; type: functional; parameters: scale not given: the % may be the effect or the level left
In short: (§4)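 Wild-type LV9 promastigotes grown at 26°C with shaking, starting at 10^6/ml in 1 liter of medium 199 with 10% FCS. HePC in aqueous solution was added 48 h before harvest at late log phase. Cells were washed in TBS and lysed by freeze-thaw; a 2,100 × g pellet gave the plasma membrane-enriched fraction. Lipids were extracted with chloroform/methanol and phospholipids analysed by HPLC (PVA-sil column, light-scattering detection). n = 3.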

[23] = system: Leishmania donovani; assay: Effect on total membrane phospholipid composition in wild type Leishmania donovani LV9 assessed as increase in phosphatidyl ethanolamine at 10 uM after 48 hrs; type: functional; in short: as §3
[24] = system: Leishmania donovani; assay: Effect on plasma membrane phospholipid composition in wild type Leishmania donovani LV9 assessed as increase in phosphatidyl ethanolamine at 10 uM after 48 hrs; type: functional; in short: as §4
[25] = system: Leishmania donovani; assay: Effect on phospholipid composition in HePC-resistant Leishmania donovani at 1 uM; type: functional, organism-based
In short: (§5)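 HePC-resistant L. donovani LV9 promastigotes were kept under 40 μM HePC in medium 199 with 10% inactivated FCS, HEPES, adenosine, hemin and gentamicin at 26°C in the dark, then exposed to added HePC. Cells were harvested in late log phase and washed in cold TBS. Lipids from total and plasma-membrane-enriched fractions were extracted with chloroform/methanol. Phospholipids were quantified by HPLC on a PVA-sil column with evaporative light scattering detection.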

[26] = system: Leishmania donovani; assay: Effect on phospholipid composition in HePC-resistant Leishmania donovani at 10 uM; type: functional, organism-based; in short: as §5
[27] = system: Leishmania donovani; assay: Effect on total membrane fatty acid composition in Leishmania donovani LV9 promastigotes assessed by measuring dodecanoate fatty acid at 10 uM; type: functional; in short: as §1
[28] = system: Leishmania donovani; assay: Effect on total membrane fatty acid composition in Leishmania donovani LV9 promastigotes assessed by measuring tetradecanoate fatty acid at 10 uM; type: functional; in short: as §1
[29] = system: Leishmania donovani; assay: Effect on total membrane fatty acid composition in Leishmania donovani LV9 promastigotes assessed by measuring 9-hexadecenoate fatty acid at 10 uM; type: functional; in short: as §1
[30] = system: Leishmania donovani; assay: Effect on total membrane fatty acid composition in Leishmania donovani LV9 promastigotes assessed by measuring hexadecanoate fatty acid at 10 uM; type: functional; in short: as §1
[31] = system: Leishmania donovani; assay: Effect on total membrane sterol composition in Leishmania donovani LV9 promastigotes assessed by measuring total C24 alkyl sterol content at 10 uM; type: functional; in short: as §2
[32] = system: Leishmania donovani; assay: Effect on total membrane sterol composition in Leishmania donovani LV9 promastigotes assessed as reduction in total C24 alkyl sterol content; type: functional; parameters: scale not given: the % may be the effect or the level left; in short: as §2
[33] = system: Leishmania donovani; assay: Effect on total membrane sterol composition in Leishmania donovani LV9 promastigotes assessed by measuring 14-alpha-Methylcholesta-8,24-dien-3beta-ol content at 10 uM; type: functional; in short: as §2
[34] = system: Leishmania donovani; assay: Effect on total membrane sterol composition in Leishmania donovani LV9 promastigotes assessed by measuring ergosta-7,24(24')-dien-3beta-ol content at 10 uM; type: functional; in short: as §2

CCCCCCCCCCCCCCCCOP(=O)([O-])OCC[N+](C)(C)C [MILTEFOSINE]
Activity [1]: 34.22%
Activity [2]: 22.33%
Activity [3]: 52%
Activity [4]: 41%
Activity [5]: 61.2%
Activity [6]: 0.1%
Activity [7]: 26.3%
Activity [8]: 3.2%
Activity [9]: 1.6%
Activity [10]: 5.1%
Activity [11]: 0.3%
Activity [12]: 0.2%
Activity [13]: 0.3%
Activity [14]: 0.2%
Activity [15]: 0.2%
Activity [16]: 0.3%
Activity [17]: 0.7%
Activity [18]: 0.2%
Activity [19]: 1.4%
inhibition at 10 µM [20]: 66%
Activity [21]: 42%
Activity [22]: 47%
Activity [23]: 19%
Activity [24]: 25%
Activity [25]: inactive
Activity [26]: inactive
Activity [27]: 1.84%
Activity [28]: 3.85%
Activity [29]: 1.56%
Activity [30]: 4.8%
Activity [31]: 36.6%
Activity [32]: 43%
Activity [33]: 0.2%
Activity [34]: 0.4%
